In ChEMBL document CHEMBL4052595, “Application of Residual Dipolar Couplings and Selective Quantitative NOE to Establish the Structures of Tetranortriterpenoids from Xylocarpus rumphii” (J Nat Prod, 2017):
Active and inactive are the calls of the source.

What was measured:
Format in all cases: functional, cell-based
[1] = test system: NCI-H226; assay: Growth inhibition of human NCI-H226 cells at 10^-5 M incubated for 48 hrs by sulforhodamine B assay
Procedure, shortened: (§1)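 Run in the NCI59 one-dose cell-line screen, with each compound tested at a single concentration of 1 × 10−5 M.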

[2] = test system: RXF 393; assay: Growth inhibition of human RXF393 cells at 10^-5 M incubated for 48 hrs by sulforhodamine B assay; procedure, shortened: as §1
[3] = test system: NCI-H23; assay: Growth inhibition of human NCI-H23 cells at 10^-5 M incubated for 48 hrs by sulforhodamine B assay; procedure, shortened: as §1
[4] = test system: K562; assay: Growth inhibition of human K562 cells at 10^-5 M incubated for 48 hrs by sulforhodamine B assay; procedure, shortened: as §1
[5] = test system: TK-10; assay: Growth inhibition of human TK10 cells at 10^-5 M incubated for 48 hrs by sulforhodamine B assay
Procedure, shortened: (§2)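 Tested at a single concentration of 1 × 10−5 M as part of the NCI59 cell-line one-dose screen.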

[6] = test system: SF-268; assay: Growth inhibition of human SF268 cells at 10^-5 M incubated for 48 hrs by sulforhodamine B assay; procedure, shortened: as §1
[7] = test system: UACC-257; assay: Growth inhibition of human UACC257 cells at 10^-5 M incubated for 48 hrs by sulforhodamine B assay; procedure, shortened: as §2
[8] = test system: SK-MEL-28; assay: Growth inhibition of human SK-MEL-28 cells at 10^-5 M incubated for 48 hrs by sulforhodamine B assay; procedure, shortened: as §1
[9] = test system: EKVX; assay: Growth inhibition of human EKVX cells at 10^-5 M incubated for 48 hrs by sulforhodamine B assay; procedure, shortened: as §1
[10] = test system: OVCAR-8; assay: Growth inhibition of human OVCAR8 cells at 10^-5 M incubated for 48 hrs by sulforhodamine B assay; procedure, shortened: as §1
[11] = test system: CAKI-1; assay: Growth inhibition of human Caki1 cells at 10^-5 M incubated for 48 hrs by sulforhodamine B assay; procedure, shortened: as §1
[12] = test system: MDA-MB-231; assay: Growth inhibition of human MDA-MB-231 cells at 10^-5 M incubated for 48 hrs by sulforhodamine B assay; procedure, shortened: as §1
[13] = test system: LOX IMVI; assay: Growth inhibition of human LOXIMVI cells at 10^-5 M incubated for 48 hrs by sulforhodamine B assay; procedure, shortened: as §1
[14] = test system: PC-3; assay: Growth inhibition of human PC3 cells at 10^-5 M incubated for 48 hrs by sulforhodamine B assay; procedure, shortened: as §1
[15] = test system: HCC 2998; assay: Growth inhibition of human HCC2998 cells at 10^-5 M incubated for 48 hrs by sulforhodamine B assay; procedure, shortened: as §1
[16] = test system: OVCAR-3; assay: Growth inhibition of human OVCAR3 cells at 10^-5 M incubated for 48 hrs by sulforhodamine B assay; procedure, shortened: as §1
[17] = test system: MOLT-4; assay: Growth inhibition of human MOLT4 cells at 10^-5 M incubated for 48 hrs by sulforhodamine B assay; procedure, shortened: as §1
[18] = test system: SK-MEL-5; assay: Growth inhibition of human SK-MEL-5 cells at 10^-5 M incubated for 48 hrs by sulforhodamine B assay; procedure, shortened: as §1
[19] = test system: HL-60(TB); assay: Growth inhibition of human HL-60(TB) cells at 10^-5 M incubated for 48 hrs by sulforhodamine B assay
Procedure, shortened: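 Run in the NCI59 cell-line one-dose screen, with each compound tested at a single concentration of 1 × 10−5 M.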

[20] = test system: BT-549; assay: Growth inhibition of human BT549 cells at 10^-5 M incubated for 48 hrs by sulforhodamine B assay; procedure, shortened: as §1
[21] = test system: SK-OV-3; assay: Growth inhibition of human SKOV3 cells at 10^-5 M incubated for 48 hrs by sulforhodamine B assay; procedure, shortened: as §1
[22] = test system: U-251; assay: Growth inhibition of human U251 cells at 10^-5 M incubated for 48 hrs by sulforhodamine B assay; procedure, shortened: as §2
[23] = test system: M14; assay: Growth inhibition of human M14 cells at 10^-5 M incubated for 48 hrs by sulforhodamine B assay; procedure, shortened: as §1
[24] = test system: ACHN; assay: Growth inhibition of human ACHN cells at 10^-5 M incubated for 48 hrs by sulforhodamine B assay; procedure, shortened: as §1
[25] = test system: DU-145; assay: Growth inhibition of human DU145 cells at 10^-5 M incubated for 48 hrs by sulforhodamine B assay; procedure, shortened: as §1
[26] = test system: SF-539; assay: Growth inhibition of human SF539 cells at 10^-5 M incubated for 48 hrs by sulforhodamine B assay; procedure, shortened: as §1
[27] = test system: COLO 205; assay: Growth inhibition of human COLO205 cells at 10^-5 M incubated for 48 hrs by sulforhodamine B assay; procedure, shortened: as §1
[28] = test system: HT-29; assay: Growth inhibition of human HT-29 cells at 10^-5 M incubated for 48 hrs by sulforhodamine B assay; procedure, shortened: as §1
[29] = test system: KM12; assay: Growth inhibition of human KM12 cells at 10^-5 M incubated for 48 hrs by sulforhodamine B assay; procedure, shortened: as §1
[30] = test system: UACC-62; assay: Growth inhibition of human UACC62 cells at 10^-5 M incubated for 48 hrs by sulforhodamine B assay; procedure, shortened: as §2
[31] = test system: SNB-75; assay: Growth inhibition of human SNB75 cells at 10^-5 M incubated for 48 hrs by sulforhodamine B assay; procedure, shortened: as §1
[32] = test system: SN12C; assay: Growth inhibition of human SN12C cells at 10^-5 M incubated for 48 hrs by sulforhodamine B assay; procedure, shortened: as §1
[33] = test system: SF-295; assay: Growth inhibition of human SF295 cells at 10^-5 M incubated for 48 hrs by sulforhodamine B assay; procedure, shortened: as §1
[34] = test system: HOP-92; assay: Growth inhibition of human HOP92 cells at 10^-5 M incubated for 48 hrs by sulforhodamine B assay; procedure, shortened: as §1
[35] = test system: NCI-H460; assay: Growth inhibition of human NCI-H460 cells at 10^-5 M incubated for 48 hrs by sulforhodamine B assay; procedure, shortened: as §1
[36] = test system: IGROV-1; assay: Growth inhibition of human IGROV1 cells at 10^-5 M incubated for 48 hrs by sulforhodamine B assay; procedure, shortened: as §1
[37] = test system: NCI-H322M; assay: Growth inhibition of human NCI-H322M cells at 10^-5 M incubated for 48 hrs by sulforhodamine B assay; procedure, shortened: as §1
[38] = test system: OVCAR-4; assay: Growth inhibition of human OVCAR4 cells at 10^-5 M incubated for 48 hrs by sulforhodamine B assay; procedure, shortened: as §1
[39] = test system: OVCAR-5; assay: Growth inhibition of human OVCAR5 cells at 10^-5 M incubated for 48 hrs by sulforhodamine B assay; procedure, shortened: as §1
[40] = test system: MCF7; assay: Growth inhibition of human MCF7 cells at 10^-5 M incubated for 48 hrs by sulforhodamine B assay; procedure, shortened: as §1
[41] = test system: RPMI-8226; assay: Growth inhibition of human RPMI8226 cells at 10^-5 M incubated for 48 hrs by sulforhodamine B assay; procedure, shortened: as §1
[42] = test system: SR; assay: Growth inhibition of human SR cells at 10^-5 M incubated for 48 hrs by sulforhodamine B assay; procedure, shortened: as §1
[43] = test system: SNB-19; assay: Growth inhibition of human SNB19 cells at 10^-5 M incubated for 48 hrs by sulforhodamine B assay; procedure, shortened: as §1
[44] = test system: HCT-15; assay: Growth inhibition of human HCT15 cells at 10^-5 M incubated for 48 hrs by sulforhodamine B assay; procedure, shortened: as §1
[45] = test system: Hs-578T; assay: Growth inhibition of human Hs 578T cells at 10^-5 M incubated for 48 hrs by sulforhodamine B assay; procedure, shortened: as §1
[46] = test system: SW-620; assay: Growth inhibition of human SW620 cells at 10^-5 M incubated for 48 hrs by sulforhodamine B assay; procedure, shortened: as §2
[47] = test system: HCT-116; assay: Growth inhibition of human HCT116 cells at 10^-5 M incubated for 48 hrs by sulforhodamine B assay; procedure, shortened: as §1
[48] = test system: HOP-62; assay: Growth inhibition of human HOP62 cells at 10^-5 M incubated for 48 hrs by sulforhodamine B assay; procedure, shortened: as §1
[49] = test system: MDA-MB-435; assay: Growth inhibition of human MDA-MB-435 cells at 10^-5 M incubated for 48 hrs by sulforhodamine B assay; procedure, shortened: as §1
[50] = test system: T47D; assay: Growth inhibition of human T47D cells at 10^-5 M incubated for 48 hrs by sulforhodamine B assay; procedure, shortened: as §2
[51] = test system: SK-MEL-2; assay: Growth inhibition of human SK-MEL-2 cells at 10^-5 M incubated for 48 hrs by sulforhodamine B assay; procedure, shortened: as §1
[52] = test system: A498; assay: Growth inhibition of human A498 cells at 10^-5 M incubated for 48 hrs by sulforhodamine B assay; procedure, shortened: as §1
[53] = test system: 786-0; assay: Growth inhibition of human 786-0 cells at 10^-5 M incubated for 48 hrs by sulforhodamine B assay; procedure, shortened: as §1
[54] = test system: A549; assay: Growth inhibition of human A549/ATCC cells at 10^-5 M incubated for 48 hrs by sulforhodamine B assay; procedure, shortened: as §1
[55] = test system: UO-31; assay: Growth inhibition of human UO31 cells at 10^-5 M incubated for 48 hrs by sulforhodamine B assay; procedure, shortened: as §2
[56] = test system: CCRF-CEM; assay: Growth inhibition of human CCRF-CEM cells at 10^-5 M incubated for 48 hrs by sulforhodamine B assay; procedure, shortened: as §1
[57] = test system: NCI-H522; assay: Growth inhibition of human NCI-H522 cells at 10^-5 M incubated for 48 hrs by sulforhodamine B assay; procedure, shortened: as §1
[58] = test system: NCI/ADR-RES; assay: Growth inhibition of human NCI/ADR-RES cells at 10^-5 M incubated for 48 hrs by sulforhodamine B assay; procedure, shortened: as §1

Measured: growth inhibition (GI)

COC(=O)C[C@H]1C(C)(C)[C@H](OC(=O)C(C)C)[C@@H]2[C@@H](OC(=O)C(C)C)[C@@]34O[C@]2(O)[C@]1(C)[C@H]3CC[C@]1(C)[C@H]4CC(=O)O[C@H]1c1ccoc1
inactive: all assays above
